The structures appear in SMILES notation. Active and inactive are the calls of the source. The rule behind the calls is not given here.

From ChEMBL document CHEMBL3425463, “The quassinoid isobrucein B reduces inflammatory hyperalgesia and cytokine production by post-transcriptional modulation” (J Nat Prod, 2015) come the findings set out here.

Data set [1] has as its system RAW264.7. The data set can be described thus: Inhibition of NF-kappaB-mediated IkappaBalpha degradation in LPS-induced mouse RAW264.7 cells at 10 uM treated 30 mins before LPS challenge by Western blot analysis. The format is cell-based. The procedure, abridged:
(§1)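 RAW 264.7 cells treated before LPS. Cytoplasmic and nuclear fractions made by hypotonic/high-salt (420 mM NaCl) lysis; Bradford protein assay; 12% SDS-PAGE. Blots: IκB-α (1:1000) on cytoplasmic and p65 (1:300) on nuclear extracts, ECL detection. Nucleophosmin and actin as fraction markers; bands normalized to medium control.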
(In general: Immunoblotting shows a protein as a band on a membrane.)

For data set [2], the system named is RAW264.7. As to the kind of experiment: Inhibition of PGN-induced NF-kappaB activation in mouse RAW264.7 cells assessed as reduction luminescence emission at 0.001 to 10 uM pretreated 30 mins before LPS challenge measured after 4 hrs by luciferase reporter gene assay. The class given is cell-based. Put shortly:
(§2)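 RAW 264.7 NF-κB-luciferase reporter cells pretreated 30 min (0.001−10 μM) before stimulus: LPS 1 μg/mL, PGN 10 μg/mL, TNF 10 ng/mL or PMA 1 μg/mL. Cells lysed at 4 h; luciferin added, luminescence read. Expressed relative to stimulus alone set at 100%. Dexamethasone 1 mM control. n = 4–5.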

The test system of data set [3] is RAW264.7. The data set can be described thus: Inhibition of luminescence emission in mouse RAW264.7 cells transfected with luciferase plasmid containing universal promoter PKG at 0.1 to 10 uM after 6 hrs by luciferase reporter gene assay. The format is functional, cell-based. Put shortly: (§3)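 RAW 264.7 cells (5 × 10^5/well) in RPMI-1640 with 2% FBS, transfected with a PGK-promoter luciferase plasmid (1 μg/well) for 6 h at 37 °C, 5% CO2. Then treated 6 h with drug, dexamethasone 1 mM, pyrrolidine dithiocarbamate 500 μM or cycloheximide 70 μM. Cells lysed in Tris/NaCl/Tween buffer, pH 7.5, and luminescence read.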
Background: In a reporter assay the amount or activity of a reporter protein is the signal.

Data set [4] has as its system RAW264.7. The data set can be described thus: Antiinflammatory activity against mouse RAW264.7 cells assessed as reduction of LPS-induced TNF mRNA expression cells at 10 uM treated 30 mins before LPS challenge measured after 3 hrs by qRT-PCR analysis. The class given is functional, cell-based. For orientation: Quantitative PCR measures a nucleic acid by following its amplification.

For data set [5], the system named is RAW264.7. The data set can be described thus: Antiinflammatory activity against mouse RAW264.7 cells assessed as reduction of LPS-induced IL-1beta production compound pretreated 30 mins of LPS challenge measured after 4 hrs by ELISA. The format is functional, cell-based.
Data set [6] relates to peritoneal macrophages (Mus musculus). The data set can be described thus: Cytotoxicity against mouse peritoneal macrophages assessed as cell viability at 0.001 to 10 uM pretreated 30 mins by MTT assay in presence of LPS.
Data set [7] has as its system RAW264.7. As to the kind of experiment: Inhibition of PMA-induced NF-kappaB activation in mouse RAW264.7 cells assessed as reduction luminescence emission at 0.001 to 10 uM pretreated 30 mins before LPS challenge measured after 4 hrs by luciferase reporter gene assay. The format is cell-based. Put shortly: as §2
For data set [8], the system named is Mus musculus. The data set can be described thus: Antiinflammatory activity in carrageenan-induced mechanical inflammatory hyperalgesia male C57BL/6 mouse model assessed as inhibition of KC/CXCL1 production in inflamed tissue at 5 mg/kg, […] and measured after 3 hrs. The arrangement: dose 5 mg/kg. The class given is functional, organism-based.
For data set [9], the system named is RAW264.7. The data set can be described thus: Antiinflammatory activity against mouse RAW264.7 cells assessed as reduction of LPS-induced KC/CXCL1 production compound pretreated 30 mins of LPS challenge measured after 4 hrs by ELISA. The format is functional, cell-based.
In data set [10] the test system is RAW264.7. The data set can be described thus: Antiinflammatory activity against mouse RAW264.7 cells assessed as reduction of LPS-induced TNF production compound pretreated 30 mins of LPS challenge measured after 4 hrs by ELISA. The format is functional, cell-based.
Data set [11] has as its system RAW264.7. The data set can be described thus: Inhibition of LPS-induced NF-kappaB activation in mouse RAW264.7 cells assessed as reduction luminescence emission at 0.001 to 10 uM pretreated 30 mins before LPS challenge measured after 4 hrs by luciferase reporter gene assay. The format is cell-based. Put shortly:
as §2

Data set [12] has as its system Mus musculus. As to the kind of experiment: Antiinflammatory activity in carrageenan-induced mechanical inflammatory hyperalgesia male C57BL/6 mouse model assessed as inhibition of IL-1beta production in inflamed tissue at 5 mg/kg, […] and measured after 3 hrs. The class given is functional, organism-based. The arrangement: dose 5 mg/kg.
Data set [13] deals with Mus musculus. The data set can be described thus: Antihyperalgesic activity in male C57BL/6 mouse assessed as reduction in carrageenan-induced mechanical inflammatory hyperalgesia at 5 mg/kg, […] and measured after 3 hrs. The format is functional, organism-based. The arrangement: dose 5 mg/kg.
The subject of data set [14] is RAW264.7. As to the kind of experiment: Inhibition of LPS-induced NF-kappaB p65 translocation into nucleus in mouse RAW264.7 cells at 10 uM treated 30 mins before LPS challenge by Western blot analysis. The class given is cell-based. The procedure, abridged:
as §1

For data set [15], the system named is Mus musculus. The data set can be described thus: Antiinflammatory activity in carrageenan-induced mechanical inflammatory hyperalgesia male C57BL/6 mouse model assessed as inhibition of TNF level production in inflamed tissue at 5 mg/kg, […] and measured after 3 hrs. Details: dose 5 mg/kg. The format is functional, organism-based.
For data set [16], the system named is RAW264.7. The data set can be described thus: Inhibition of TNF-induced NF-kappaB activation in mouse RAW264.7 cells assessed as reduction luminescence emission at 0.001 to 10 uM pretreated 30 mins before LPS challenge measured after 4 hrs by luciferase reporter gene assay. The class given is cell-based. Put shortly:
as §2

For data set [17], the system named is Mus musculus. As to the kind of experiment: Antihyperalgesic activity in sc dosed male C57BL/6 mouse assessed as reduction in carrageenan-induced mechanical inflammatory hyperalgesia […] and measured after 3 hrs. The class given is functional, organism-based.
Data set [18] concerns RAW264.7. The data set can be described thus: Inhibition of luminescence emission in mouse RAW264.7 cells transfected with luciferase plasmid containing universal promoter PKG at 500 uM after 6 hrs by luciferase reporter gene assay. The class given is functional, cell-based. The procedure, abridged:
as §3

The subject of data set [19] is RAW264.7. The data set can be described thus: Antiinflammatory activity against mouse RAW264.7 cells assessed as reduction of LPS-induced TNF mRNA expression cells at 1 mM treated 30 mins before LPS challenge measured after 3 hrs by qRT-PCR analysis. The format is functional, cell-based. Put shortly:
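RAW 264.7 macrophages (1.5 × 10^6 cells/well) in supplemented RPMI-1640 were pretreated with vehicle, test compound or dexamethasone (1 mM) before LPS stimulation. Cells were lysed in TRIzol, and TNF mRNA was measured by quantitative real-time PCR with GAPDH primers. Stock in DMSO diluted in RPMI-1640, final DMSO ≤0.5%.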

Data set [20] concerns RAW264.7. As to the kind of experiment: Inhibition of luminescence emission in mouse RAW264.7 cells transfected with luciferase plasmid containing universal promoter PKG at 1 mM after 6 hrs by luciferase reporter gene assay. The format is functional, cell-based. Put shortly:
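RAW 264.7 cells (5 × 10^5/well) in RPMI-1640 with 2% FBS were transfected with pmirGLO dual-luciferase plasmid (1 μg/well, PGK universal promoter) by FuGene 6 for 6 h at 37 °C, 5% CO2. Compound was added ([…] as printed) and incubated 6 h. Cells were lysed in TNT buffer, and luciferin luminescence was read. Controls: dexamethasone, PDTC, cycloheximide.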

Data set [21] concerns Mus musculus. The data set can be described thus: Inhibition of protein synthesis in carrageenan-induced mechanical inflammatory hyperalgesia male C57BL/6 mouse model assessed as inhibition of IL-1beta production in inflamed tissue at 20 mg/kg, sc […] challenge and measured after 3 hrs by ELISA. The format is functional, organism-based. The arrangement: dose 20 mg/kg.

Data set [22] concerns RAW264.7. As to the kind of experiment: Inhibition of luminescence emission in mouse RAW264.7 cells transfected with luciferase plasmid containing universal promoter PKG at 70 uM after 6 hrs by luciferase reporter gene assay. The format is functional, cell-based. The procedure, abridged:
as §3

For data set [23], the system named is Mus musculus. The data set can be described thus: Inhibition of protein synthesis in carrageenan-induced mechanical inflammatory hyperalgesia male C57BL/6 mouse model assessed as inhibition of TNF production in inflamed tissue at 20 mg/kg, sc […] challenge and measured after 3 hrs by ELISA. The class given is functional, organism-based. Details: dose 20 mg/kg.

Consider `COC(=O)[C@@]12OC[C@]34[C@H]([C@@H](O)[C@@H]1O)[C@@]1(C)[C@H](O)C(=O)C=C(C)[C@@H]1C[C@H]3OC(=O)[C@H](OC(C)=O)[C@@H]24` [ISOBRUCEIN B], for which the outcome in the data set on RAW264.7 [1] and in the data set with RAW264.7 [14] was inactive. In addition, the inhibition result in the data set on RAW264.7 [2], with RAW264.7 [7], with RAW264.7 [11] and with RAW264.7 [16] was “Dose-dependent effect” in each case. Besides, the inhibition entry in the data set on RAW264.7 [3], in the data set on RAW264.7 [5], in the data set on Mus musculus [8], in the data set with RAW264.7 [9], with RAW264.7 [10] and in the data set with Mus musculus [12] was “Active” throughout. Also, the inhibition entry in the data set with Mus musculus [13] is “Active”. Besides, the inhibition result with RAW264.7 [4] and with Mus musculus [15] was “inactive” throughout. Moreover, the Activity result in data set [6] is “Non-toxic”; in the data set with Mus musculus [17], “Dose-dependent effect”.

On to `S=C(S)N1CCCC1`, for which the inhibition result with RAW264.7 [18] was “inactive”.

For `C[C@@H]1C[C@H]2[C@@H]3CCC4=CC(=O)C=C[C@]4(C)[C@@]3(F)[C@@H](O)C[C@]2(C)[C@@]1(O)C(=O)CO`, the inhibition result in the data set on RAW264.7 [19] was “Active”. The inhibition entry in the data set on RAW264.7 [20] was “inactive”.

For `C[C@@H]1C[C@@H]([C@H](O)CC2CC(=O)NC(=O)C2)C(=O)[C@@H](C)C1`, the inhibition entry in the data set on Mus musculus [21] and with RAW264.7 [22] was “Active” in each case. In the data set on Mus musculus [23], the inhibition entry is “inactive”.
